Experimental data as given in ChEMBL document CHEMBL4152216, “Syntheses and anti-pancreatic cancer activities of rakicidin A analogues” (Eur J Med Chem, 2018).

Tests used:
[1] = test system: PANC-1; assay: Cytotoxicity against human PANC1 cells after 72 hrs under hypoxic condition by MTT assay; type: functional, cell-based; conditions: PANC-1, 72 h
Method in brief: (§1)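 PANC-1, PATU8988T and ASPC-1 cells were grown in DMEM with 10% FBS at 37 °C and 5% CO2, then seeded at 4000 cells/well. Compounds were added at various concentrations after 6 h. Normoxic plates stayed at 37 °C, 5% CO2. Hypoxic plates went into a chamber purged 10 min with 5% CO2/1% O2/94% N2, sealed, at 37 °C. After 72 h, MTT was added for 4 h, formazan dissolved in DMSO and read at 570 nm. IC50 is the mean ± SD of three independent experiments.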

[2] = test system: PANC-1; assay: Cytotoxicity against human PANC1 cells after 72 hrs under normoxic condition by MTT assay; type: functional, cell-based; conditions: PANC-1, 72 h; method in brief: as §1
[3] = test system: PANC-1; assay: Selectivity index, ratio of IC50 against human PANC1 cells under normoxic condition to IC50 for human PANC1 cells under hypoxic condition; type: functional
Method in brief: (§2)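 Hypoxic selectivity index is IC50 (normoxia)/IC50 (hypoxia). Both IC50s come from the 72 h MTT assay in the same cell line, run under normoxia (37 °C, 5% CO2) or a sealed 1% O2/5% CO2/94% N2 chamber, each the mean of three independent experiments.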

[4] = test system: ASPC1; assay: Cytotoxicity against human Aspc-1 cells after 72 hrs under normoxic condition by MTT assay; type: functional, cell-based; conditions: ASPC1, 72 h; method in brief: as §1
[5] = test system: ASPC1; assay: Cytotoxicity against human Aspc-1 cells after 72 hrs under hypoxic condition by MTT assay; type: functional, cell-based; conditions: ASPC1, 72 h; method in brief: as §1
[6] = test system: ASPC1; assay: Selectivity index, ratio of IC50 against human Aspc-1 cells under normoxic condition to IC50 for human Aspc-1 cells under hypoxic condition; type: functional; method in brief: as §2
[7] = test system: PaTu 8988t; assay: Cytotoxicity against human PA-TU-8988T cells after 72 hrs under normoxic condition by MTT assay; type: functional, cell-based; method in brief: as §1
[8] = test system: PaTu 8988t; assay: Cytotoxicity against human PA-TU-8988T cells after 72 hrs under hypoxic condition by MTT assay; type: functional, cell-based; method in brief: as §1
[9] = test system: PaTu 8988t; assay: Selectivity index, ratio of IC50 against human PA-TU-8988T cells under normoxic condition to IC50 for human PA-TU-8988T cells under hypoxic condition; type: functional; method in brief: as §2
[10] = test system: PANC-1; assay: Inhibition of cancer stem cell population of human PANC1 cells assessed as CD24+/CD44+/ESA+ cell population level at 0.15 uM after 48 hrs by flow cytometric analysis (reference value: 1.7%); type: functional; parameters: scale not given: the % may be the effect or the level left

C=C1/C=C/C(=O)N(C)CC(=O)N[C@@H](CC(=O)OC)C(=O)O[C@@H]([C@H](C)CCCCCCCCCCCC(C)C)[C@H](C)C(=O)N1
IC50 [1]: 48 nM | IC50 [2]: 110 nM | Ratio IC50 [3]: 2.36 | IC50 [4]: 360 nM | IC50 [5]: 600 nM | Ratio IC50 [6]: 0.59 | IC50 [7]: 360 nM | IC50 [8]: 73 nM | Ratio IC50 [9]: 5.03 | Activity [10]: 1.2%

C=C1/C=C/C(=O)N(C)C(C)C(=O)N[C@@H]([C@H](O)C(=O)OC)C(=O)O[C@@H]([C@H](C)CCCCCCCCCCCC(C)C)[C@H](C)C(=O)N1 (single isomer, unassigned; 1d)
IC50 [1]: 79 nM | IC50 [2]: 660 nM | Ratio IC50 [3]: 8.34 | IC50 [4]: 3200 nM | IC50 [5]: 400 nM | Ratio IC50 [6]: 7.87 | IC50 [7]: 1100 nM | IC50 [8]: 380 nM | Ratio IC50 [9]: 2.86

C=C1/C=C/C(=O)N(C)CC(=O)N[C@@H](C(C)C)C(=O)O[C@@H]([C@H](C)CCCCCCCCCCCCCC)[C@H](C)C(=O)N1
IC50 [1]: 350 nM | IC50 [2]: 1000 nM | Ratio IC50 [3]: 3

CCCCCCCCCCCCCC[C@@H](C)[C@@H]1OC(=O)[C@H](CC(=O)NC2CC2)NC(=O)CN(C)C(=O)/C=C/[C@H](CO)NC(=O)[C@H]1C
IC50 [1]: > 10000 nM | IC50 [2]: > 10000 nM

C=C1/C=C/C(=O)N(C)CC(=O)N[C@@H](CCC(=O)OC)C(=O)O[C@@H]([C@H](C)CCCCCCCCCCCCCC)[C@H](C)C(=O)N1
IC50 [1]: 300 nM | IC50 [2]: 1100 nM | Ratio IC50 [3]: 3.54

C=C1/C=C/C(=O)N(C)CC(=O)N[C@@H](CC(=O)OC(C)C)C(=O)O[C@@H]([C@H](C)CCCCCCCCCCCC(C)C)[C@H](C)C(=O)N1
IC50 [1]: 700 nM | IC50 [2]: 1800 nM | Ratio IC50 [3]: 2.6

C=C1/C=C/C(=O)N(C)CC(=O)O[C@@H](CCCCCCCCCCCCC)[C@H](C)C(=O)[C@](C)(O)C(=O)NCC(=O)N1
IC50 [1]: 15 nM | IC50 [2]: 650 nM | Ratio IC50 [3]: 43.33

CC(=O)O[C@H]1C(=O)[C@@]2(C)[C@H]([C@H](OC(=O)c3ccccc3)[C@]3(O)C[C@H](OC(=O)[C@H](O)[C@@H](NC(=O)c4ccccc4)c4ccccc4)C(C)=C1C3(C)C)[C@]1(OC(C)=O)CO[C@@H]1C[C@@H]2O [PACLITAXEL]
Activity [10]: 1.6%

C=C1/C=C/C(=O)N(C)CC(=O)N[C@@H](CC(=O)NC)C(=O)O[C@@H]([C@H](C)CCCCCCCCCCCCCC)[C@H](C)C(=O)N1
IC50 [1]: 38 nM | IC50 [2]: 170 nM | Ratio IC50 [3]: 4.44 | IC50 [4]: 500 nM | IC50 [5]: 46 nM | Ratio IC50 [6]: 10.98 | IC50 [7]: 260 nM | IC50 [8]: 60 nM | Ratio IC50 [9]: 4.42 | Activity [10]: 0.33%

C=C1/C=C/C(=O)N(C)CC(=O)N[C@@H]([C@H](O)C(=O)OCC)C(=O)O[C@@H]([C@H](C)CCCCCCCCCCCC(C)C)[C@H](C)C(=O)N1
IC50 [1]: 67 nM | IC50 [2]: 160 nM | Ratio IC50 [3]: 2.33 | IC50 [4]: 480 nM | IC50 [5]: 180 nM | Ratio IC50 [6]: 2.64 | IC50 [7]: 380 nM | IC50 [8]: 120 nM | Ratio IC50 [9]: 3.25

C=C1/C=C/C(=O)N(C)C(C)C(=O)N[C@@H]([C@H](O)C(=O)OC)C(=O)O[C@@H]([C@H](C)CCCCCCCCCCCC(C)C)[C@H](C)C(=O)N1 (single isomer, unassigned; 1c)
IC50 [1]: 43 nM | IC50 [2]: 410 nM | Ratio IC50 [3]: 9.53 | IC50 [4]: 1200 nM | IC50 [5]: 200 nM | Ratio IC50 [6]: 5.71 | IC50 [7]: 540 nM | IC50 [8]: 200 nM | Ratio IC50 [9]: 2.79
